# Measured values: ChEMBL document CHEMBL4342528, “Discovery of a First-in-Class Protein Arginine Methyltransferase 6 (PRMT6) Covalent Inhibitor” (J Med Chem, 2020)
# Active and inactive are the calls of the source. The rule behind the calls is not given here.
# What was measured:
# [1] = target: DNMT3B-DNMT3L complex (Homo sapiens) (UniProt Q9UBC3+Q9UJW3); assay: Inhibition of DNMT3B/3L (unknown origin) at 10 uM using un-biotinylated Poly(2'-deoxyinosinic-2'-deoxycytidylic acid) substrate using [3H-SAM] incubated for 1 hr by scintillation proximity assay; assay type: protein-complex assay
# Procedure, shortened: (§1)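 Panel of 33 methyltransferases (22 PKMTs, 3 DNMTs, 8 PRMTs), each tested at 10 and 50 μM compound. Activity was read as ³H-methyl transfer from ³H-SAM in a radiometric assay done as previously described.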
# [2] = target: T1, Histone-arginine methyltransferase CARM1 (Homo sapiens) (UniProt Q86X55); assay: Inhibition of PRMT4 in human MCF7 cells assessed as reduction in BAF155 asymmetric dimethylation at 0.2 to 20 uM incubated for 2 days; assay type: cell-based
# T1 sequence (whole entry): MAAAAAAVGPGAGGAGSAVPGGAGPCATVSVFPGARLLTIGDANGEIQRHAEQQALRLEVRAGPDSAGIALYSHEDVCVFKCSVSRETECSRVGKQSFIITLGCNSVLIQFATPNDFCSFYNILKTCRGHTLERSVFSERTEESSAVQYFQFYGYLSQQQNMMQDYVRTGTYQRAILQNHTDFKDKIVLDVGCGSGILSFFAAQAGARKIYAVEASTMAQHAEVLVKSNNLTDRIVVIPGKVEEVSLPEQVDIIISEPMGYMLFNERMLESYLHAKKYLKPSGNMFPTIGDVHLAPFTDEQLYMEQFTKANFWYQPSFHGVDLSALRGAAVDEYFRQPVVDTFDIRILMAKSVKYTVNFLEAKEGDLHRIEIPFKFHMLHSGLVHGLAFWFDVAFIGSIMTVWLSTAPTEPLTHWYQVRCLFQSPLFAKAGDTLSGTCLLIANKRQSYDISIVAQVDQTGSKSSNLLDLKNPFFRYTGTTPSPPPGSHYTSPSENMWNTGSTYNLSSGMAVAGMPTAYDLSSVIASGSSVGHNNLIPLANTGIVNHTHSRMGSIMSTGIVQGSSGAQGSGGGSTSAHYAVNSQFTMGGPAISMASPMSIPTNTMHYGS
# Homo sapiens = organism: Homo sapiens; assay: Selectivity index, ratio of IC50 for human PRMT4 to IC50 for human PRMT6
# [3] = target: Protein arginine N-methyltransferase 1 (Homo sapiens, UniProt Q99873); assay: Covalent binding affinity to human PRMT1 assessed as covalent adduct. formation at 300 uM pre-incubated for 1 hr by mass spectrometry
# Procedure, shortened: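 PRMT protein at 15 μM was incubated 1 h at room temperature with a 20-fold molar excess of inhibitor (300 μM). The reaction was quenched with 0.1% aqueous TFA, separated by HPLC (5–95% acetonitrile in water) and analysed by ESI time-of-flight LC/MS for protein–ligand adduct mass.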
# [4] = target: Histone-lysine N-methyltransferase EHMT1 (Homo sapiens) (UniProt Q9H9B1); assay: Inhibition of GLP (unknown origin) assessed as reduction in incorporation of [3H]-labeled methyl group into biotinylated substrate using [3H-SAM] at 10 uM incubated for 1 hr by scintillation proximity assay; procedure, shortened: as §1
# HEK-293T = assay: Toxicity in HEK293T cells assessed as reduction in cell viability up to 20 uM incubated for 3 days by CCK8 assay; assay type: cell-based; conditions: human, 72 h
# Procedure, shortened: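 Cells seeded 1×10^4 per well in triplicate, treated after 24 h with serial dilutions from 20 μM for 3 days; CCK-8 (WST-8) added, 4 h at 37 °C, absorbance at 450 nm; mean ± SD of three replicate experiments.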
# [5] = target: Protein arginine N-methyltransferase 8 (Homo sapiens, UniProt Q9NR22); assay: Inhibition of human PRMT8 using [3H]SAM as donor and [3H]methylated biotin-labeled peptide as substrate by scintillation proximity assay
# Procedure, shortened: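 Radiometric SPA: ³H-methyl transfer from ³H-SAM to biotin-labeled peptide, captured on streptavidin/scintillant-coated plate, counts per minute read; substrate and cofactor each at their Km for the enzyme; compound titrated; IC50 from triplicate determinations, mean ± SD.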
# Histone-lysine N-methyltransferase EHMT1 (Homo sapiens), sequence (Q9H9B1 whole entry): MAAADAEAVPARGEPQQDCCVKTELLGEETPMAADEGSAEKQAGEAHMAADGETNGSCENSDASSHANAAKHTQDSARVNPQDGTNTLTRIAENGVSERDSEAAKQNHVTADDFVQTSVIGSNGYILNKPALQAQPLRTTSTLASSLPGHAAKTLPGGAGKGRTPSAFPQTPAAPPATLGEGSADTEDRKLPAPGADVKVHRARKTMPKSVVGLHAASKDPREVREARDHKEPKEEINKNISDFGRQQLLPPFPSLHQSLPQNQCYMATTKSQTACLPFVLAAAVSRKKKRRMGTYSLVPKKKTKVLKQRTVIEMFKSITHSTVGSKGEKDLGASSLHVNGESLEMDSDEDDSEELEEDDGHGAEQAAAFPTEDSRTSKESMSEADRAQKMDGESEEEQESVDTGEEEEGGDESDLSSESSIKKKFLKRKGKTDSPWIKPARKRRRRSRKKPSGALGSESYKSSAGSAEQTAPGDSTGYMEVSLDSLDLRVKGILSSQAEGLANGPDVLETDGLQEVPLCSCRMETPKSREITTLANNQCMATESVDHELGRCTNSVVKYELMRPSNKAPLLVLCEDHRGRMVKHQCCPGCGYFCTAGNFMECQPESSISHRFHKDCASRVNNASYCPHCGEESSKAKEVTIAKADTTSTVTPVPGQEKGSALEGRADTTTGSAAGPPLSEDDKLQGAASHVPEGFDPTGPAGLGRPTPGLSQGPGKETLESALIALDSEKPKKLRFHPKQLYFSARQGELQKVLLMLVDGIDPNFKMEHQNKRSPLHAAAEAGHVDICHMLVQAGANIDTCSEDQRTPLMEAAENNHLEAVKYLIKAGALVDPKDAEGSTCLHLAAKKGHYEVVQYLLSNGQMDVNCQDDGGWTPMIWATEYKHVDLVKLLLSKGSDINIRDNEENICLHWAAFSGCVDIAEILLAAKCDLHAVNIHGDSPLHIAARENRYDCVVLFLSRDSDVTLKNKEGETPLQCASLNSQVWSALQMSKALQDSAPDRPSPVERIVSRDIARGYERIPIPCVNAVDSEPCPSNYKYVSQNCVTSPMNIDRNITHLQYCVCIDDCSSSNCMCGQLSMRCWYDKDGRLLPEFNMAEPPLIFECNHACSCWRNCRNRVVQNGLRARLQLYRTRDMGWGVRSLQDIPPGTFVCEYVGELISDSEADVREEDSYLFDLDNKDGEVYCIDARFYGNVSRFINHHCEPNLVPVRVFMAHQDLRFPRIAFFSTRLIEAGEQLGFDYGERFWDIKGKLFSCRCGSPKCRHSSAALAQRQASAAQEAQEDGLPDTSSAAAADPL
# Protein arginine N-methyltransferase 8, sequence (Q9NR22 whole entry): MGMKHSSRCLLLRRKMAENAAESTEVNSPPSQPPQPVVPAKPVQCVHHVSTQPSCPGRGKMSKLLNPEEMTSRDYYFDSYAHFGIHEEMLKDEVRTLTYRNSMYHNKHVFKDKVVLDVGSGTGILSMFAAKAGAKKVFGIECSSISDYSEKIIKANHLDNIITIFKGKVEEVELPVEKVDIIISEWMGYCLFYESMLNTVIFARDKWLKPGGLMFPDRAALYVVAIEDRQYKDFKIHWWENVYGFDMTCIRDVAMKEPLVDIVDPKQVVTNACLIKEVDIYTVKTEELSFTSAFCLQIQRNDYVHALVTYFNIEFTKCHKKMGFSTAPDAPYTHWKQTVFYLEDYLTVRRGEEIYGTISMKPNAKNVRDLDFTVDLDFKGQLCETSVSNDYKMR
# DNMT3B-DNMT3L complex (Homo sapiens), sequence (Q9UJW3 whole entry, looked up, other chains not shown): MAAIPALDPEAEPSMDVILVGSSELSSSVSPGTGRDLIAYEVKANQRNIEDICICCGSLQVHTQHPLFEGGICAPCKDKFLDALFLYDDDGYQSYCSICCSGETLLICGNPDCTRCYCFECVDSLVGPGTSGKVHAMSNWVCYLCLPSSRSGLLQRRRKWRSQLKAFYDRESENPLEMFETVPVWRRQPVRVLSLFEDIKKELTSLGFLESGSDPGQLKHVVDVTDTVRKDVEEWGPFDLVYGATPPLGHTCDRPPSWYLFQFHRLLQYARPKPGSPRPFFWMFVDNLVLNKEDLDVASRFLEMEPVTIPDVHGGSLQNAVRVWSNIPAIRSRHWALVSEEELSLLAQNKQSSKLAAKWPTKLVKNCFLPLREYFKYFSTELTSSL
# Protein arginine N-methyltransferase 1, sequence (Q99873 whole entry, looked up): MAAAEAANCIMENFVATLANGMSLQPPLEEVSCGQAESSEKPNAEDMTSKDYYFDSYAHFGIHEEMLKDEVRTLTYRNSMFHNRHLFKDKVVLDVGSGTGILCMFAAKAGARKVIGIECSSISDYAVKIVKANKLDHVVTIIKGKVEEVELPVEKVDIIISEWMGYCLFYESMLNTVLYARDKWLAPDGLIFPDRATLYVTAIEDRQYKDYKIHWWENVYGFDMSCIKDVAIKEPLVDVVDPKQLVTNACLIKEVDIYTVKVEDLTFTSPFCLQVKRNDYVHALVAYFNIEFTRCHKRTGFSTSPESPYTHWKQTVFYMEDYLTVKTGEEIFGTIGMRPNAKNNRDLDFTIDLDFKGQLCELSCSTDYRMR
smiles,measurement,setting,value
C=CC(=O)Nc1cccc(-c2c[nH]cc2CN(C)CCN)c1,inhibition,[1],inactive
same,inhibition,[2],inactive
same,Ratio IC50,Homo sapiens,27
same,Activity,[3],inactive
same,inhibition,[4],inactive
same,Activity,HEK-293T,Non-Toxic
same,IC50,[5],110 nM
